In publication PMC4076525 (The Journal of General Physiology, 2014):

Key:
59FeEnt transport = assay type: cell-based, Escherichia coli; details: for 59FeEnt transport rate compared with wild-type FepA: before fluoresceination; for Vmax fold lower after fluoresceination: 59FeEnt uptake
Procedure, shortened: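 Cultures were grown in LB with antibiotics, then in iron-deficient MOPS medium to 10^9 cells/ml. Cells were assayed before and after labeling with 5 µM fluorescein-5-maleimide (pH 6.5 phosphate/NaCl buffer, 5 min, 37°C, β-mercaptoethanol stop). Uptake was measured in MOPS medium with 0.4% glucose at 37°C in 10-ml volumes. KM and Vmax came from an enzyme-kinetics equation fit per sample.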

[1] = Fluorescence recovery after FeEnt quenching; assay type: cell-based, Escherichia coli; details: after FM modification
[2] = Extent of FeEnt-induced quenching of FM fluorescence in live cells; assay type: cell-based, Escherichia coli; details: 10 nM FeEnt, 2.5 × 10^7 cells/ml, FM-labeled mutants
Procedure, shortened: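 Hosts were tonB+ ΔfepA or ΔtonB ΔfepA E. coli expressing plasmid-borne Cys-substituted FepA, grown in iron-deficient MOPS medium to late log. 10^10 cells were labeled with 5 µM fluorescein-5-maleimide in 50 mM Na2HPO4, 0.9% NaCl, pH 6.5, for 5 min at 37°C. Labeling was quenched with β-mercaptoethanol, and cells were resuspended in PBS with 0.4% glucose. FeEnt was added to 2.5 × 10^7 cells in 3 ml, stirred at 2°C, with emission read at 520 nm.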

[3] = 59FeEnt binding by cells expressing FepA Cys substitution mutants; design: species or system Escherichia coli; details: read-out: Binding >FM Kd, after modification with FM
Procedure, shortened: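 Cells were grown overnight at 37°C in LB with streptomycin (100 µg/ml) and chloramphenicol (20 µg/ml). They were subcultured 1% into iron-deficient MOPS medium and grown 5.5–6 h to 10^9 cells/ml, then labeled with 5 µM fluorescein-5-maleimide at pH 6.5 for 5 min at 37°C. Reactions were stopped with 100 mM β-mercaptoethanol. Binding ran at 0°C in 10-ml volumes, and Kd and capacity came from a bound-versus-total fit.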

Row | Molecule | 59FeEnt transport rate compared with wild-type FepA (59FeEnt transport) | Increase of fluorescence recovery time compared with S271C-FM [1] | Vmax fold lower after fluoresceination (59FeEnt transport) | Quenching of FM emissions by FeEnt binding [2] | other results
1 | A383C (protein, UniProt P05825 23-746, looked up, variant A383C) Ferrienterobactin receptor: QEPTDTPVSHDDTIVVTAAEQNLQAPGVSTITADEIRKNPVARDVSKIIRTMPGVNLTGNSTSGQRGNNRQIDIRGMGPENTLILIDGKPVSSRNSVRQGWRGERDTRGDTSWVPPEMIERIEVLRGPAAARYGNGAAGGVVNIITKKGSGEWHGSWDAYFNAPEHKEEGATKRTNFSLTGPLGDEFSFRLYGNLDKTQADAWDINQGHQSARAGTYATTLPAGREGVINKDINGVVRWDFAPLQSLELEAGYSRQGNLYAGDTQNTNSDSYTRSKYGDETNRLYRQNYALTWNGGWDNGVTTSNWVQYEHTRNSRIPEGLAGGTEGKFNEKATQDFVDIDLDDVMLHSEVNLPIDFLVNQTLTLGTEWNQQRMKDLSSNTQCLTGTNTGGAIDGVSTTDRSPYSKAEIFSLFAENNMELTDSTIVTPGLRFDHHSIVGNNWSPALNISQGLGDDFTLKMGIARAYKAPSLYQTNPNYILYSKGQGCYASAGGCYLQGNDDLKAETSINKEIGLEFKRDGWLAGVTWFRNDYRNKIEAGYVAVGQNAVGTDLYQWDNVPKAVVEGLEGSLNVPVSETVMWTNNITYMLKSENKTTGDRLSIIPEYTLNSTLSWQAREDLSMQTTFTWYGKQQPKKYNYKGQPAVGPETKEISPYSIVGLSATWDVTKNVSLTGGVDNLFDKRLWRAGNAQTTGDLAGANYIAGAGAYTYNEPGRTWYMSVNTHF | about half that rate | 10 fold | – | – | –
2 | S490C-FM: FepA S490C labeled with fluorescein-5-maleimide (FM) (conjugate, UniProt P05825 23-746, looked up, variant S490C, fluorescein-5-maleimide label) Ferrienterobactin receptor: QEPTDTPVSHDDTIVVTAAEQNLQAPGVSTITADEIRKNPVARDVSKIIRTMPGVNLTGNSTSGQRGNNRQIDIRGMGPENTLILIDGKPVSSRNSVRQGWRGERDTRGDTSWVPPEMIERIEVLRGPAAARYGNGAAGGVVNIITKKGSGEWHGSWDAYFNAPEHKEEGATKRTNFSLTGPLGDEFSFRLYGNLDKTQADAWDINQGHQSARAGTYATTLPAGREGVINKDINGVVRWDFAPLQSLELEAGYSRQGNLYAGDTQNTNSDSYTRSKYGDETNRLYRQNYALTWNGGWDNGVTTSNWVQYEHTRNSRIPEGLAGGTEGKFNEKATQDFVDIDLDDVMLHSEVNLPIDFLVNQTLTLGTEWNQQRMKDLSSNTQALTGTNTGGAIDGVSTTDRSPYSKAEIFSLFAENNMELTDSTIVTPGLRFDHHSIVGNNWSPALNISQGLGDDFTLKMGIARAYKAPSLYQTNPNYILYSKGQGCYACAGGCYLQGNDDLKAETSINKEIGLEFKRDGWLAGVTWFRNDYRNKIEAGYVAVGQNAVGTDLYQWDNVPKAVVEGLEGSLNVPVSETVMWTNNITYMLKSENKTTGDRLSIIPEYTLNSTLSWQAREDLSMQTTFTWYGKQQPKKYNYKGQPAVGPETKEISPYSIVGLSATWDVTKNVSLTGGVDNLFDKRLWRAGNAQTTGDLAGANYIAGAGAYTYNEPGRTWYMSVNTHF | – | – | 3–10 fold | 30% | Km (59FeEnt transport; read-out: Transport >FM KM, 59FeEnt, 37°C, after modification with FM): 0.057 µM; Kd [3]: 90 nM
3 | T550C (protein, UniProt P05825 23-746, looked up, variant T550C) Ferrienterobactin receptor: QEPTDTPVSHDDTIVVTAAEQNLQAPGVSTITADEIRKNPVARDVSKIIRTMPGVNLTGNSTSGQRGNNRQIDIRGMGPENTLILIDGKPVSSRNSVRQGWRGERDTRGDTSWVPPEMIERIEVLRGPAAARYGNGAAGGVVNIITKKGSGEWHGSWDAYFNAPEHKEEGATKRTNFSLTGPLGDEFSFRLYGNLDKTQADAWDINQGHQSARAGTYATTLPAGREGVINKDINGVVRWDFAPLQSLELEAGYSRQGNLYAGDTQNTNSDSYTRSKYGDETNRLYRQNYALTWNGGWDNGVTTSNWVQYEHTRNSRIPEGLAGGTEGKFNEKATQDFVDIDLDDVMLHSEVNLPIDFLVNQTLTLGTEWNQQRMKDLSSNTQALTGTNTGGAIDGVSTTDRSPYSKAEIFSLFAENNMELTDSTIVTPGLRFDHHSIVGNNWSPALNISQGLGDDFTLKMGIARAYKAPSLYQTNPNYILYSKGQGCYASAGGCYLQGNDDLKAETSINKEIGLEFKRDGWLAGVTWFRNDYRNKIEAGYVAVGQNAVGCDLYQWDNVPKAVVEGLEGSLNVPVSETVMWTNNITYMLKSENKTTGDRLSIIPEYTLNSTLSWQAREDLSMQTTFTWYGKQQPKKYNYKGQPAVGPETKEISPYSIVGLSATWDVTKNVSLTGGVDNLFDKRLWRAGNAQTTGDLAGANYIAGAGAYTYNEPGRTWYMSVNTHF | – | 10 fold | – | – | –
4 | A698C (protein, UniProt P05825 23-746, looked up, variant A698C) Ferrienterobactin receptor: QEPTDTPVSHDDTIVVTAAEQNLQAPGVSTITADEIRKNPVARDVSKIIRTMPGVNLTGNSTSGQRGNNRQIDIRGMGPENTLILIDGKPVSSRNSVRQGWRGERDTRGDTSWVPPEMIERIEVLRGPAAARYGNGAAGGVVNIITKKGSGEWHGSWDAYFNAPEHKEEGATKRTNFSLTGPLGDEFSFRLYGNLDKTQADAWDINQGHQSARAGTYATTLPAGREGVINKDINGVVRWDFAPLQSLELEAGYSRQGNLYAGDTQNTNSDSYTRSKYGDETNRLYRQNYALTWNGGWDNGVTTSNWVQYEHTRNSRIPEGLAGGTEGKFNEKATQDFVDIDLDDVMLHSEVNLPIDFLVNQTLTLGTEWNQQRMKDLSSNTQALTGTNTGGAIDGVSTTDRSPYSKAEIFSLFAENNMELTDSTIVTPGLRFDHHSIVGNNWSPALNISQGLGDDFTLKMGIARAYKAPSLYQTNPNYILYSKGQGCYASAGGCYLQGNDDLKAETSINKEIGLEFKRDGWLAGVTWFRNDYRNKIEAGYVAVGQNAVGTDLYQWDNVPKAVVEGLEGSLNVPVSETVMWTNNITYMLKSENKTTGDRLSIIPEYTLNSTLSWQAREDLSMQTTFTWYGKQQPKKYNYKGQPAVGPETKEISPYSIVGLSATWDVTKNVSLTGGVDNLFDKRLWRAGNAQTTGDLAGCNYIAGAGAYTYNEPGRTWYMSVNTHF | – | – | – | > 60% | –
5 | A322C-FM: FepA A322C labeled with fluorescein-5-maleimide (FM) (conjugate, UniProt P05825 23-746, looked up, variant A322C, fluorescein-5-maleimide label) Ferrienterobactin receptor: QEPTDTPVSHDDTIVVTAAEQNLQAPGVSTITADEIRKNPVARDVSKIIRTMPGVNLTGNSTSGQRGNNRQIDIRGMGPENTLILIDGKPVSSRNSVRQGWRGERDTRGDTSWVPPEMIERIEVLRGPAAARYGNGAAGGVVNIITKKGSGEWHGSWDAYFNAPEHKEEGATKRTNFSLTGPLGDEFSFRLYGNLDKTQADAWDINQGHQSARAGTYATTLPAGREGVINKDINGVVRWDFAPLQSLELEAGYSRQGNLYAGDTQNTNSDSYTRSKYGDETNRLYRQNYALTWNGGWDNGVTTSNWVQYEHTRNSRIPEGLCGGTEGKFNEKATQDFVDIDLDDVMLHSEVNLPIDFLVNQTLTLGTEWNQQRMKDLSSNTQALTGTNTGGAIDGVSTTDRSPYSKAEIFSLFAENNMELTDSTIVTPGLRFDHHSIVGNNWSPALNISQGLGDDFTLKMGIARAYKAPSLYQTNPNYILYSKGQGCYASAGGCYLQGNDDLKAETSINKEIGLEFKRDGWLAGVTWFRNDYRNKIEAGYVAVGQNAVGTDLYQWDNVPKAVVEGLEGSLNVPVSETVMWTNNITYMLKSENKTTGDRLSIIPEYTLNSTLSWQAREDLSMQTTFTWYGKQQPKKYNYKGQPAVGPETKEISPYSIVGLSATWDVTKNVSLTGGVDNLFDKRLWRAGNAQTTGDLAGANYIAGAGAYTYNEPGRTWYMSVNTHF | – | – | 3–10 fold | similarly quenched | –
6 | S490C (protein, UniProt P05825 23-746, looked up, variant S490C) Ferrienterobactin receptor: QEPTDTPVSHDDTIVVTAAEQNLQAPGVSTITADEIRKNPVARDVSKIIRTMPGVNLTGNSTSGQRGNNRQIDIRGMGPENTLILIDGKPVSSRNSVRQGWRGERDTRGDTSWVPPEMIERIEVLRGPAAARYGNGAAGGVVNIITKKGSGEWHGSWDAYFNAPEHKEEGATKRTNFSLTGPLGDEFSFRLYGNLDKTQADAWDINQGHQSARAGTYATTLPAGREGVINKDINGVVRWDFAPLQSLELEAGYSRQGNLYAGDTQNTNSDSYTRSKYGDETNRLYRQNYALTWNGGWDNGVTTSNWVQYEHTRNSRIPEGLAGGTEGKFNEKATQDFVDIDLDDVMLHSEVNLPIDFLVNQTLTLGTEWNQQRMKDLSSNTQALTGTNTGGAIDGVSTTDRSPYSKAEIFSLFAENNMELTDSTIVTPGLRFDHHSIVGNNWSPALNISQGLGDDFTLKMGIARAYKAPSLYQTNPNYILYSKGQGCYACAGGCYLQGNDDLKAETSINKEIGLEFKRDGWLAGVTWFRNDYRNKIEAGYVAVGQNAVGTDLYQWDNVPKAVVEGLEGSLNVPVSETVMWTNNITYMLKSENKTTGDRLSIIPEYTLNSTLSWQAREDLSMQTTFTWYGKQQPKKYNYKGQPAVGPETKEISPYSIVGLSATWDVTKNVSLTGGVDNLFDKRLWRAGNAQTTGDLAGANYIAGAGAYTYNEPGRTWYMSVNTHF | about half that rate | 10 fold | – | – | –
